Measured values published in ChEMBL document CHEMBL4014307, “Diindolylmethane Derivatives: Potent Agonists of the Immunostimulatory Orphan G Protein-Coupled Receptor GPR84” (J Med Chem, 2017).
Activity calls are given as the source filed them.

How the values were obtained:
[1] = molecular target: T1, G-protein coupled receptor 84 (Homo sapiens, UniProt Q9NQS5); assay: Agonist activity at human GPR84 expressed in CHO cells assessed as beta-arrestin recruitment after 90 mins by beta-galactosidase complementation assay; format: cell-based
How it was run: (§1)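 CHO cells co-expressing human GPR84–β-galactosidase fragment and β-arrestin–complementary fragment, 20,000 per well. Compounds in DMSO (final ≤1 %) added for 90 min, then detection reagent for 60 min at rt; luminescence read. Three to five independent experiments in duplicate.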

[2] = molecular target: T1, G-protein coupled receptor 84; assay: Agonist activity at Gi coupled human GPR84 expressed in CHO cells assessed as inhibition of forskolin-induced cAMP accumulation at 10 uM after 15 mins in presence of [3H]-cAMP by radiometric assay relative to decanoic acid; format: functional, cell-based
How it was run: (§2)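 Forskolin (10 µM) added with or without test compound for 15 min. Cells lysed in hot (90 °C) EDTA/Triton X-100 solution. cAMP measured radiometrically with bovine adrenal binding protein and [³H]cAMP, expressed as % of forskolin-alone response.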

[3] = molecular target: T1, G-protein coupled receptor 84; assay: Antagonist activity at Gi coupled human GPR84 expressed in CHO cells assessed as inhibition of decanoic acid-induced receptor activation at 10 uM; format: cell-based
[4] = molecular target: T2, Free fatty acid receptor 4 (Homo sapiens) (UniProt Q5NUL3); assay: Agonist activity at human FFAR4 expressed in CHO cells assessed as beta-arrestin recruitment at 10 uM after 90 mins by beta-galactosidase complementation assay; format: cell-based
T2 sequence (whole entry): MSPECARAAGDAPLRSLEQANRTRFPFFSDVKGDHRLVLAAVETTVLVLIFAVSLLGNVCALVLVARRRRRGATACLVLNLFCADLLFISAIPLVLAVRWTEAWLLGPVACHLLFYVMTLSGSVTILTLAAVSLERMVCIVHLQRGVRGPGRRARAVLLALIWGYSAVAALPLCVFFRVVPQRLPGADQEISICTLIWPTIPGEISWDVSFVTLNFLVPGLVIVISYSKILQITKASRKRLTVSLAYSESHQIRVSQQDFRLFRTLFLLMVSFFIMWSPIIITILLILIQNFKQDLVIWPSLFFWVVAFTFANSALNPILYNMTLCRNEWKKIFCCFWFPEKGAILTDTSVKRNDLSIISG
How it was run: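 Human FFAR4 in CHO β-galactosidase complementation cells, 30,000 per well, serum-free F12 ~4 h before assay; final DMSO 1 %, compounds 10 µM. Agonist mode: 90 min with agonist, then detection 60 min rt dark; luminescence. 3–4 experiments in duplicate.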

[5] = molecular target: T3, Free fatty acid receptor 1 (Homo sapiens, UniProt O14842); assay: Agonist activity at Gq protein coupled human FFAR1 expressed in human 1321N1 cells assessed as induction of intracellular calcium level at 10 uM measured at 1.2 secs time interval by Fluo-4-AM dye based fluorescence assay; format: functional, cell-based
How it was run: (§3)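 1321N1 astrocytoma cells retrovirally expressing human FFAR1, 50,000 per well, loaded 60 min at rt in dark with 3 µM Fluo-4-AM and 0.06 % Pluronic F-127 in HBSS. Compounds at 10 µM final; antagonist mode uses 30 min preincubation before TUG-424 (final 1 µM). Fluorescence at 520 nm (excitation 485 nm), 90 reads at 1.2 s intervals. Normalized to TUG-424 at 10 µM (agonist) or 1 µM (antagonist).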

[6] = molecular target: T2, Free fatty acid receptor 4 (Homo sapiens); assay: Antagonist activity at human FFAR4 expressed in CHO cells assessed as inhibition of TUG-89-induced beta-arrestin recruitment at 10 uM preincubated for 30 mins followed by TUG-89 addition measured after 90 mins by beta-galactosidase complementation assay; format: cell-based
[7] = molecular target: T1, G-protein coupled receptor 84; assay: Agonist activity at Gi coupled human GPR84 expressed in CHO cells assessed as inhibition of forskolin-induced cAMP accumulation after 15 mins in presence of [3H]-cAMP by radiometric assay; format: functional, cell-based; how it was run: as §2
[8] = molecular target: T1, G-protein coupled receptor 84; assay: Agonist activity at human GPR84 expressed in CHO cells assessed as beta-arrestin recruitment at 10 uM after 90 mins by beta-galactosidase complementation assay relative to embelin; format: cell-based; how it was run: as §1
[9] = molecular target: T3, Free fatty acid receptor 1; assay: Antagonist activity at Gq protein coupled human FFAR1 expressed in human 1321N1 cells assessed as inhibition of TUG-424-induced intracellular calcium level preincubated for 30 mins followed by TUG-424 addition measured at 1.2 secs time interval by Fluo-4-AM dye based fluorescence assay; format: functional, cell-based; how it was run: as §3
[10] = molecular target: T1, G-protein coupled receptor 84; assay: Agonist activity at Gi coupled human GPR84 expressed in CHO cells assessed as inhibition of forskolin-induced cAMP accumulation up to 100 uM preincubated for 5 mins followed by forskolin addition measured after 15 mins in presence of [3H]-cAMP by radiometric assay; format: functional, cell-based
How it was run: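 Concentration-response in CHO-hGPR84 cells. Compound preincubated 5 min, then forskolin 10 µM added for a further 15 min. Maximal forskolin-induced cAMP without agonist set as 100 %. […] Mean ± SEM of 3 independent experiments in duplicate.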

T1 sequence (Q9NQS5 whole entry, the tested form may be a part): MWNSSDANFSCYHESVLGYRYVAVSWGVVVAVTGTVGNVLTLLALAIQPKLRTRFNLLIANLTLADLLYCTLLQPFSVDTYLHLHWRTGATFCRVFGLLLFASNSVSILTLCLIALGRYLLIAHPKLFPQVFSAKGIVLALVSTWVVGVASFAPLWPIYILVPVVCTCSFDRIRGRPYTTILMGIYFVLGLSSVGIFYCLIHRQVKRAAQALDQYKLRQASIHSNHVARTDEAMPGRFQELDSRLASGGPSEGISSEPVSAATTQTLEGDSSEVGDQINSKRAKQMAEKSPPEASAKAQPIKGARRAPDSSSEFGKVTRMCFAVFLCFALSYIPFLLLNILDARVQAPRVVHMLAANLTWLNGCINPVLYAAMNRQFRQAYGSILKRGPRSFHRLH
T3 sequence (O14842 whole entry): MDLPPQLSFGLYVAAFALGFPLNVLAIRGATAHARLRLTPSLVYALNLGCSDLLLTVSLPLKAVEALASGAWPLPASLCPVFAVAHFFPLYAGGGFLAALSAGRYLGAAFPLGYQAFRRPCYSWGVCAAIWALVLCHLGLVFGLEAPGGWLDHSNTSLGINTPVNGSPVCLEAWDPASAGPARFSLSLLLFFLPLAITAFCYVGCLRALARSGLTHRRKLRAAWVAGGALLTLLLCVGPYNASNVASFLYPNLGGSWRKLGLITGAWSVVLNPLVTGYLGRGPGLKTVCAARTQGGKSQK

Row | Compound | EC50 [1] [µM] | Emax [2] [%] | inhibition [3] | Activity [4] | Activity [5] | inhibition [6] | EC50 [7] [µM] | Emax [8] [%] | EC50 [9] [µM] | inhibition [10]
1 | Cn1cc(Cc2cn(C)c3ccccc23)c2ccccc21 | > 10 | -37 | inactive | inactive | inactive | inactive | > 10 | -3 |  | 
2 | CC(c1c[nH]c2cccc(F)c12)c1c[nH]c2cccc(F)c12 | > 10 | 5 | inactive | inactive | inactive | inactive | > 10 | 34 |  | 
3 | Cn1cc(Cc2c[nH]c3ccccc23)c2ccccc21 | > 10 | 43 | inactive | inactive | inactive | inactive | ≥ 10 | 8 |  | 
4 | CCCCC(c1c[nH]c2ccccc12)c1c[nH]c2ccccc12 | > 10 | -4 | inactive | inactive | inactive | inactive | > 10 | -3 |  | 
5 | c1cc2c(c(C(c3c[nH]c4ccccc34)c3c[nH]c4ccccc34)c1)OCO2 | > 10 | 0 | inactive | inactive | inactive | inactive | > 10 | 7 |  | 
6 | Oc1ccc(C(c2c[nH]c3ccccc23)c2c[nH]c3ccccc23)cc1 | > 10 | 7 | inactive | inactive | inactive | inactive | > 10 | -5 |  | 
7 | Clc1cccc2[nH]cc(Cc3c[nH]c4cccc(Cl)c34)c12 | > 10 | 111 |  | inactive | inactive | inactive | 1.14 | 25 |  | 
8 | COc1ccc2[nH]cc(C=C3C(=O)Nc4ccc(F)cc43)c2c1 | > 10 | 7 | inactive | inactive | inactive | inactive | > 10 | -31 |  | 
9 | O=C1Nc2ccccc2C1=Cc1ccc2[nH]ccc2c1 | > 10 | -16 | inactive | inactive | inactive | inactive | > 10 | -7 |  | 
10 | CCCC(c1c[nH]c2ccccc12)c1c[nH]c2ccccc12 | 6.07 | -24 | inactive | inactive | inactive | inactive | > 10 | 199 | 8.81 | 
11 | CC(C)C(c1c[nH]c2ccccc12)c1c[nH]c2ccccc12 | 7.29 | 16 | inactive | inactive | inactive | inactive | > 10 | 167 | 8.89 | 
12 | OCc1c[nH]c2ccccc12 |  |  |  |  |  |  |  |  |  | inactive
13 | CC(c1c[nH]c2ccccc12)c1c[nH]c2ccccc12 [VIBRINDOLE A] | > 10 | -5 | inactive | inactive | inactive | inactive | > 10 | 3 |  | 
14 | O=C(O)c1ccc2[nH]cc(Cc3c[nH]c4ccc(C(=O)O)cc34)c2c1 | > 10 | 28 | inactive | inactive | inactive | inactive | ≥ 10 | -5 |  | 
15 | c1cnc2[nH]cc(Cc3c[nH]c4ncccc34)c2c1 | 2.27 | -12 | inactive | inactive | inactive | inactive | > 10 | 115 |  | 
16 | Fc1cc2[nH]cc(Cc3c[nH]c4cc(F)c(F)cc34)c2cc1F | 10.3 | 121 |  | inactive | inactive | inactive | 0.187 | 92 |  | 
17 | Clc1ccc2c(Cc3c[nH]c4cc(Cl)ccc34)c[nH]c2c1 | 5.34 | 4 | inactive | inactive | inactive | inactive | > 10 | 118 |  | 
18 | Fc1ccc2c(Cc3c[nH]c4cc(F)ccc34)c[nH]c2c1 | 7.53 | 89 |  | inactive | inactive | inactive | 0.625 | 48 |  | 
19 | COc1ccc2[nH]cc(Cc3c[nH]c4ccc(OC)cc34)c2c1 | 1.2 | 119 |  | inactive | inactive | inactive | 0.365 to 0.369 | 103 |  | 
20 | Cc1ccc(C(c2c[nH]c3ccccc23)c2c[nH]c3ccccc23)cc1 | > 10 | 2 | inactive | inactive | inactive | inactive | > 10 | 10 |  | 
21 | c1ccc2c(C(c3c[nH]c4ccccc34)c3c[nH]c4ccccc34)c[nH]c2c1 | > 10 | -10 | inactive | inactive | inactive | inactive | > 10 | 10 |  | 
22 | c1ccc2c(c1)[nH]c1cc3c(cc12)[nH]c1ccccc13 |  |  |  |  |  |  |  |  |  | inactive
23 | Fc1cccc2[nH]cc(Cc3c[nH]c4cccc(F)c34)c12 | 1.23 | 110 |  | inactive | inactive | inactive | 0.328 | 108 | 6.49 | 
24 | Cc1[nH]c2ccccc2c1Cc1c(C)[nH]c2ccccc12 | > 10 | 42 | inactive | inactive | inactive | inactive | ≥ 10 | 23 |  | 
25 | COc1ccc2[nH]cc(Cc3c[nH]c4ccccc34)c2c1 | 6.47 | 97 |  | inactive | inactive | inactive | 1.89 | 110 |  | 
26 | O=C1Nc2ccccc2/C1=C/c1c[nH]c2ccccc12 | > 10 | -17 | inactive | inactive | inactive | inactive | > 10 | -22 |  | 
